Experiments:
[1] = species: Rattus norvegicus; assay: Selectivity index, ratio of IC50 for rat serum BuChE to IC50 for 5% rat cortex homogenate AChE
[2] = molecular target: Acetylcholinesterase (Electrophorus electricus, UniProt O42275); assay: Inhibition of electric eel AChE using acetylthiocholine chloride as substrate after 15 mins by Ellman's method
[3] = molecular target: T1, Amine oxidase [flavin-containing] A (Homo sapiens, UniProt P21397); assay: Inhibition of recombinant human MAO-A expressed in baculovirus infected BTI insect cells using kynuramine as substrate after 30 mins by fluorescence assay
T1 sequence (P21397 whole entry): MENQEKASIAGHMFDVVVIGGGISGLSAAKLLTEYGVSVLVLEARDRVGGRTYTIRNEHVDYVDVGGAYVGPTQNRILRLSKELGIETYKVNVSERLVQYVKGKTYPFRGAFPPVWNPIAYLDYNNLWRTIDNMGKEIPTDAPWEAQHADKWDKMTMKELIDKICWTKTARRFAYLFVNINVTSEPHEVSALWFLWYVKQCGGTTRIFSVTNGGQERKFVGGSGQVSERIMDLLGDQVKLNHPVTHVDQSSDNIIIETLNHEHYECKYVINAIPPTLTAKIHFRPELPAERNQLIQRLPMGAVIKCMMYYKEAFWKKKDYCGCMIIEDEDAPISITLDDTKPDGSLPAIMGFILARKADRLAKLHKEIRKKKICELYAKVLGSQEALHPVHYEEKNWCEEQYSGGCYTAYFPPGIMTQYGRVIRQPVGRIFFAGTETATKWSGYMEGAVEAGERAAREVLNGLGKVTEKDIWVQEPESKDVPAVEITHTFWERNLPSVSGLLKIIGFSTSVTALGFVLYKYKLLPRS

[4] = molecular target: T2, Acetylcholinesterase (Rattus norvegicus, UniProt P37136)
T2 sequence (P37136 whole entry): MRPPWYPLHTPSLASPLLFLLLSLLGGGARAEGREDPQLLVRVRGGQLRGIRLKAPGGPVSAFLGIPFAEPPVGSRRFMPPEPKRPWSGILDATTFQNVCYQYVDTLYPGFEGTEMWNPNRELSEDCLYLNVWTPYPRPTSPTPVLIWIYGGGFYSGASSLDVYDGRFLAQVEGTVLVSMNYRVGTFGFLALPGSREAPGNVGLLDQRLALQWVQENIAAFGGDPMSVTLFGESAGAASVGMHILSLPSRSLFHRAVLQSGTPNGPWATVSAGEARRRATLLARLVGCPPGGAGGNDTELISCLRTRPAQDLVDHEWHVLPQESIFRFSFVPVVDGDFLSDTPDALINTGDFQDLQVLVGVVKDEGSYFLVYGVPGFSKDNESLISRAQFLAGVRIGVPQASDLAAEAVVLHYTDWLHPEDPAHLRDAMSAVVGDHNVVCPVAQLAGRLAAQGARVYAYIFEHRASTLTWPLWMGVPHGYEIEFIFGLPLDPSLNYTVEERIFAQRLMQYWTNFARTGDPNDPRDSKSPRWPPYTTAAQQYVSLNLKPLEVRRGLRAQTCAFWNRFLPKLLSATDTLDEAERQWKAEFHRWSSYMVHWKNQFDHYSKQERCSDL

[5] = molecular target: Cholinesterase (Equus caballus, UniProt P81908); assay: Inhibition of equine serum BuChE using butyrylthiocholine chloride as substrate after 15 mins by Ellman's method
Sequence of Cholinesterase (P81908 whole entry): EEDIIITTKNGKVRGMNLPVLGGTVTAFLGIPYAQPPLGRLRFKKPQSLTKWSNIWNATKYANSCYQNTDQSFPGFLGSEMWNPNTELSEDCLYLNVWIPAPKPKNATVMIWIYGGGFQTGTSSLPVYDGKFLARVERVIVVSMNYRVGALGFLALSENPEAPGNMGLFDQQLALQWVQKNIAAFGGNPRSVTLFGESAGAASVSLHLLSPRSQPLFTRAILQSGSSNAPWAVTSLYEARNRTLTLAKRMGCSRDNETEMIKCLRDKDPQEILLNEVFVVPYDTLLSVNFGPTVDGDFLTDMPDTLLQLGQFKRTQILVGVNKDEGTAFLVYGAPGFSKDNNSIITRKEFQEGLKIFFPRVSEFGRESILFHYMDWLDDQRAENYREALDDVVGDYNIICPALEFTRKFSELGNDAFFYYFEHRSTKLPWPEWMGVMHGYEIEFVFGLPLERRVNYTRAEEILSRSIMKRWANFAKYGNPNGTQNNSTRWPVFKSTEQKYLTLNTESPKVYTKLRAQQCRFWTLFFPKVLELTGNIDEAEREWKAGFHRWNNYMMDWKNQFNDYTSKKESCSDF
Outline: (§1)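 Ellman assay. Equine serum or rat serum BuChE pre-incubated with test compound at various concentrations (DMSO <1%) in 0.1 M phosphate buffer pH 8.0 for 15 min at 37°C. DTNB (0.2%) added, absorbance read at 412 nm. Inhibition % = (1−Ai/Ac)×100. IC50 is the mean of three independent experiments, each run in triplicate.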

[6] = Inhibition of rat serum BuChE using butyrylthiocholine chloride as substrate after 15 mins by Ellman's method; outline: as §1
[7] = species: Homo sapiens; assay: Selectivity index, ratio of IC50 for recombinant human MAO-B to IC50 for recombinant human MAO-A
[8] = Selectivity index, ratio of IC50 for equine serum BuChE to IC50 for electric eel AChE
[9] = molecular target: T3, Amine oxidase [flavin-containing] B (Homo sapiens, UniProt P27338); assay: biochemical; assay type: cell-based
T3 sequence (P27338 whole entry): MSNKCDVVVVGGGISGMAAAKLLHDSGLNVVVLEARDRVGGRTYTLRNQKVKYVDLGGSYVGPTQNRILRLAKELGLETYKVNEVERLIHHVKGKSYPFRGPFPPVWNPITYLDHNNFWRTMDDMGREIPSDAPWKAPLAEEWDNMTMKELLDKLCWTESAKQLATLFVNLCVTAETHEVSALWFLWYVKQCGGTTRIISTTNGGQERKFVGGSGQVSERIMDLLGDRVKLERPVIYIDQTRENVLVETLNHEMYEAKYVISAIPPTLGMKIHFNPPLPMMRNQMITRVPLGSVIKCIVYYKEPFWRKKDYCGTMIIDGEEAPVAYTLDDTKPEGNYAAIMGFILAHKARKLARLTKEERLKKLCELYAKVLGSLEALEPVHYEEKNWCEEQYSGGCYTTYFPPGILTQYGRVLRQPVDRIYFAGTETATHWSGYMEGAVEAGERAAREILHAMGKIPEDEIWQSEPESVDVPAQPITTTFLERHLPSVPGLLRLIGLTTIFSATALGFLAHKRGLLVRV

Sequence of Acetylcholinesterase (Electrophorus electricus, UniProt O42275) (O42275 whole entry): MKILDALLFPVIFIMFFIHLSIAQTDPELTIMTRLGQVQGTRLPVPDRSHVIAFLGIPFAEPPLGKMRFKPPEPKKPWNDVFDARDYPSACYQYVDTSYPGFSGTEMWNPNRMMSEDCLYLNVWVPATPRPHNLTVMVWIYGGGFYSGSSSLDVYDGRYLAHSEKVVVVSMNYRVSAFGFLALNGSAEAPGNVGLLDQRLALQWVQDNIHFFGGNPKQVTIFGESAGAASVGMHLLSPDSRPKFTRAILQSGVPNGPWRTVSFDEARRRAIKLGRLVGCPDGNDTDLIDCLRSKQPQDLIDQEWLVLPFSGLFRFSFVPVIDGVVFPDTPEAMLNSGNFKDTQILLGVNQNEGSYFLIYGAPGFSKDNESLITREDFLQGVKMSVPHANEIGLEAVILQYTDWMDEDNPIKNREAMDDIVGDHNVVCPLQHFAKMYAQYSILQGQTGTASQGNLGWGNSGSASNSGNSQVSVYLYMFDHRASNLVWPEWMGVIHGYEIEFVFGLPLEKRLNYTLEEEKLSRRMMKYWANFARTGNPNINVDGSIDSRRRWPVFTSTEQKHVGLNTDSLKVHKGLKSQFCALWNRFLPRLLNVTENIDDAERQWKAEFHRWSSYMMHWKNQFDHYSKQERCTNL

Row | SMILES | Ratio IC50 [1] | IC50 [2] [µM] | IC50 [3] [µM] | IC50 [4] [µM] | IC50 [5] [µM] | IC50 [6] [µM] | Ratio IC50 [7] | Ratio IC50 [8] | IC50 [9] [µM]
1 | O=C1CCc2ccc(OCCCN3CCCCC3)cc2N1 | 1.4 | 12.2 | 13.1 | 16.5 | 39 | 22.9 | 0.5 | 3.2 | 6.2
2 | CC(C)N1CCN(CCCCOc2ccc3c(c2)NC(=O)CC3)CC1 | 1 | 1 | 14.3 | 3.6 | 4.5 | 3.7 | 0.5 | 4.4 | 7.6
3 | COc1cc2c(cc1OC)C(=O)C(CC1CCN(Cc3ccccc3)CC1)C2 (configuration not stated) [DONEPEZIL] |  |  |  |  |  | 4.42 |  |  | 
4 | O=C1CCc2ccc(OCCCCCN3CCc4ccccc4C3)cc2N1 | 1.4 | 9.1 | 4.6 | 7.8 | 0.9 | 11.2 | 1.3 | 0.1 | 5.9
5 | C#CCN(CCCCOc1ccc2c(c1)NC(=O)CC2)Cc1ccccc1 | 1.4 | 21.4 | 9.3 | 23.3 | 19.1 | 32.1 | 1 | 0.9 | 9.1
6 | CC(C)N1CCN(CCCCCOc2ccc3c(c2)NC(=O)CC3)CC1 | 0.9 | 0.9 | 8.2 | 3.2 | 3.2 | 2.7 | 1 | 3.5 | 8.1
7 | O=C1CCc2ccc(OCCCCCCN3CCCCC3)cc2N1 | 4.5 | 17.8 | 9.4 | 6 | 14.1 | 27.2 | 3.4 | 0.8 | 31.7
8 | C#CCN(CCCCCOc1ccc2c(c1)NC(=O)CC2)Cc1ccccc1 | 2.1 | 19.4 | 8.9 | 14.3 | 7 | 29.6 | 0.9 | 0.4 | 8.3
9 | O=C1CCc2ccc(OCCCCN3CCCCC3)cc2N1 | 2 | 11.8 | 9.5 | 11.6 | 15.7 | 22.8 | 0.7 | 1.3 | 6.4
10 | CCN(CC)CCCCOc1ccc2c(c1)NC(=O)CC2 | 0.7 | 5.1 | 7.7 | 14.5 | 7.7 | 9.5 | 0.5 | 1.5 | 4
11 | C#CCN(CCCOc1ccc2c(c1)NC(=O)CC2)Cc1ccccc1 | 1.2 | 23.5 | 9 | 26 | 29.5 | 30.3 | 0.8 | 1.3 | 7.3
12 | O=C1CCc2ccc(OCCCCCN3CCCCC3)cc2N1 | 3.8 | 12.8 | 8.4 | 8.4 | 32.8 | 31.4 | 2 | 2.6 | 17
13 | O=C1CCc2ccc(OCCCCN3CCN(Cc4ccccc4)CC3)cc2N1 | 2.3 | 6 | 7.4 | 13.7 | 10.7 | 31.6 | 1.3 | 1.8 | 9.4
14 | O=C1CCc2ccc(OCCCCCCN3CCCC3)cc2N1 | 2.5 | 2.6 | 1.3 | 3.4 | 0.87 | 8.5 | 2.8 | 0.33 | 3.5
15 | O=C1CCc2ccc(OCCCCCCN3CCC(N4CCCC4)CC3)cc2N1 | 1.6 | 5.3 | 6.2 | 12.3 | 32.7 | 20.2 | 3 | 6.2 | 18.3

Reference: ChEMBL document CHEMBL4033676, “Design, synthesis and biological evaluation of 3,4-dihydro-2(1H)-quinoline-O-alkylamine derivatives as new multipotent cholinesterase/monoamine oxidase inhibitors for the treatment of Alzheimer's disease” (Bioorg Med Chem, 2017)
